Results on one compound are retold here after ChEMBL document CHEMBL4765336, “Discovery of coumarin derivatives as potent and selective cyclin-dependent kinase 9 (CDK9) inhibitors with high antitumour activity” (Eur J Med Chem, 2020).

In data set [1] the target is Glycogen synthase kinase-3 (Homo sapiens) (UniProt P49840+P49841). As to the kind of experiment: Inhibition of GSK3alpha/beta (unknown origin) assessed as enzyme activity at 1 uM preincubated for 20 mins followed by ATP addition and measured after 120 mins in presence of [33P-gamma] ATP by hotspot kinase assay relative to control. Type of data set: protein assay. Conditions: time 140.0 min. More on the design: scale not given: the % may be the effect or the level left. In short, it runs like this: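 Radiometric filter-binding kinase assay, buffer pH 7.5 with 10 mM MgCl2 and 1% DMSO. Compound tested at a single 1.0 μM, preincubated 20 min at 25 °C. Reaction started with ATP/[γ-33P]ATP at 10 μM final, run 120 min at 25 °C. Remaining % enzyme activity reported, n=2.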

Data set [2] in a line: Metabolic stability in monkey liver microsomes assessed as half life at 1 uM incubated up to 60 mins in presence of NADPH by LC-MS/MS analysis. The data set is classed as ADME, Macaca mulatta, Microsome. The conditions noted are these: rhesus monkey. Put shortly: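 Liver microsomes (0.5 mg/mL) incubated at 37 °C with compound at 1.0 μM final, 3 mM MgCl2 and 1 mM NADPH in 100 mM PBS pH 7.4. Samples taken at 0, 5, 15, 30, 60 min; remaining parent measured by LC-MS/MS. k = −slope, T1/2 = 0.693/k, CLint = k/microsomal protein concentration. Midazolam served as control.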
(Liver microsomes are vesicles of endoplasmic reticulum, rich in cytochrome P450 enzymes.)

Data set [3] in a line: Volume of distribution at steady state in ICR mouse at 2 mg/kg, iv measured up to 24 hrs by LC-MS/MS analysis. Type of data set: ADME, organism-based. The conditions noted are these: in vivo, read-out: Vdss. Put shortly:
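Male ICR mice (25.1–28.8 g, n=9), fasted 12 h, given a single i.v. dose of 2.0 mg/kg at 0.4 mg/mL in DMSO/PEG200/saline (1:1:3). Blood sampled at 0, 0.083, 0.25, 0.5, 1, 2, 4, 8, 24 h. Plasma ACN-precipitated and quantified by LC-MS/MS. Parameters derived from composite mean plasma concentration-time data.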

The test system of data set [4] is MV4-11. Nature of the data set: Antitumor activity against human MV4-11 cells xenografted in Balb/c nude mouse assessed as tumor growth inhibition at 40 mg/kg, iv administered once daily for 21 days and measured twice a week by vernier caliper method relative to control. The data set is classed as functional. The conditions noted are these: MV4-11, iv, 504 h, time 21 day, read-out: TGI. (A xenograft is tissue or cells of one species grown in another, often human tumour cells in immunodeficient mice.)

Glycogen synthase kinase-3 (Homo sapiens), sequence (P49840 whole entry, looked up): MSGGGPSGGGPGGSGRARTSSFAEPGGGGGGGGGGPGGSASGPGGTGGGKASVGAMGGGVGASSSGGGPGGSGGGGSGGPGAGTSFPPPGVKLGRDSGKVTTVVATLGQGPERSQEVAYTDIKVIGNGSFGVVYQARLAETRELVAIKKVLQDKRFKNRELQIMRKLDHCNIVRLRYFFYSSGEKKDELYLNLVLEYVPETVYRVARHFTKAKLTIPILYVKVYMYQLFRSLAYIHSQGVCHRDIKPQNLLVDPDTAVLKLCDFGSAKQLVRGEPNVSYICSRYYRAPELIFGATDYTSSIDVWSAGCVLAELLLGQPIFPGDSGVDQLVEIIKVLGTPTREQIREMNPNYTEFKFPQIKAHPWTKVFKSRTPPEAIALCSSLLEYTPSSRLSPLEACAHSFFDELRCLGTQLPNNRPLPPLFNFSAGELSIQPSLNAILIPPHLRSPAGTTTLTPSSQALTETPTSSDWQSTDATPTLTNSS
Glycogen synthase kinase-3 (Homo sapiens), sequence (P49841 whole entry, looked up): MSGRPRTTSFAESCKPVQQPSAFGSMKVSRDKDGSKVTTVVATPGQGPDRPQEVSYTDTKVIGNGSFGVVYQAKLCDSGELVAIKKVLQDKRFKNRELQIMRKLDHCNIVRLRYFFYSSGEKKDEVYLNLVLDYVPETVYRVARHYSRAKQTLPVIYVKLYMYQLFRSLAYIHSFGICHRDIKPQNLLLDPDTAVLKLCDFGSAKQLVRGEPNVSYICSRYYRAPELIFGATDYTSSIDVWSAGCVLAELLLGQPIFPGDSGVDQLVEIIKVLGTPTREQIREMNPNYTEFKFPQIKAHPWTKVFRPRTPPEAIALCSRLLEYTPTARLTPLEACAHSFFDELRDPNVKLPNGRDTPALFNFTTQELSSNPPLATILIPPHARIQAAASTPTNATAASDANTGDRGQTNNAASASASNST

As for `COc1cc(F)ccc1-c1nc(Nc2ccc3c(N4CCOCC4)c(C(C)=O)c(=O)oc3c2)ncc1F`, in data set [1], the Activity was less than 10%. In addition, in data set [2], the half-life at 1 µM turned out to be 24.2 min. Also, in data set [3], the Vd came to 0.67 L/kg. For the same compound, the inhibition in vivo at 40 mg/kg in data set [4] worked out at 100%.

The term half-life denotes the time in which the quantity being followed falls by half.
